# Experimental data from ChEMBL document CHEMBL2424631, “The carbonate analogues of 5'-halogenated resiniferatoxin as TRPV1 ligands” (Eur J Med Chem, 2013).
# Legend:
# Assay type in all cases: cell-based
# [1] = molecular target: T1, Transient receptor potential cation channel subfamily V member 1 (Homo sapiens, UniProt Q8NER1); assay: Agonist activity at human TRPV1 expressed in CHO cells assessed as stimulation of Ca2+ uptake
# Outline: (§1)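 Functional 45Ca2+ uptake assay in CHO cells heterologously expressing rat or human TRPV1. Agonism is reported as EC50, and as % of the capsaicin response. Antagonism is reported as Ki(ant) against capsaicin-stimulated 45Ca2+ uptake, and as % antagonism of that response. Ki and EC50 are mean ± SEM of three or more independent experiments.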
# [2] = molecular target: T1, Transient receptor potential cation channel subfamily V member 1; assay: Displacement of [3H]RTX from human TRPV1 expressed in CHO cells
# Outline: (§2)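 Competitive binding against [3H]RTX on rat or human TRPV1 heterologously expressed in CHO cells. Affinity is reported as Ki, as mean ± SEM of three or more independent experiments.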
# [3] = molecular target: T2, Transient receptor potential cation channel subfamily V member 1 (Rattus norvegicus, UniProt O35433); assay: Displacement of [3H]RTX from rat TRPV1 expressed in CHO cells; outline: as §2
# T2 sequence (O35433 whole entry): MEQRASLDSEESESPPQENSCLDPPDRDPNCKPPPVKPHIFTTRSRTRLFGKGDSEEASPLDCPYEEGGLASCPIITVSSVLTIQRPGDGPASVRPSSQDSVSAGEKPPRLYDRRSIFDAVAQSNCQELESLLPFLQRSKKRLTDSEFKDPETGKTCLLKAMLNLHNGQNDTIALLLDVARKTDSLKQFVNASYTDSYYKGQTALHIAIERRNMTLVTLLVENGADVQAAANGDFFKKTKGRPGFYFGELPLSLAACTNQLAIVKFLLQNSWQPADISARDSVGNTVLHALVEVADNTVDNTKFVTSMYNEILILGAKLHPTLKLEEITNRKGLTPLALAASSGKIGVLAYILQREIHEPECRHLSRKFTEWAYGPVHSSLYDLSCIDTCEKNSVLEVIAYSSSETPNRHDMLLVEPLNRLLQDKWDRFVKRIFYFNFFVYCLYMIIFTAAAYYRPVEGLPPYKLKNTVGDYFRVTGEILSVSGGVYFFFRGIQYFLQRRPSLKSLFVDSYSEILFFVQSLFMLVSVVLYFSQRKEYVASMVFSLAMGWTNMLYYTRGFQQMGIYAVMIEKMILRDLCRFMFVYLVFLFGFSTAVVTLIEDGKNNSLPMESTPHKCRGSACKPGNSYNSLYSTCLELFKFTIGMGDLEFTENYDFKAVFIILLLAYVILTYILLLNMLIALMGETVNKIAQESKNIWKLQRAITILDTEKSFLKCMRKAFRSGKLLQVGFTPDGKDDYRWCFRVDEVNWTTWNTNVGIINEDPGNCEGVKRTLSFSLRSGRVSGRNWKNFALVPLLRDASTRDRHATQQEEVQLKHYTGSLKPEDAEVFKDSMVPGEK
# [4] = molecular target: T2, Transient receptor potential cation channel subfamily V member 1; assay: Agonist activity at rat TRPV1 expressed in CHO cells assessed as stimulation of Ca2+ uptake; outline: as §1
# [5] = molecular target: T1, Transient receptor potential cation channel subfamily V member 1; assay: Antagonist activity at human TRPV1 expressed in CHO cells assessed as inhibition of capsaicin-stimulated Ca2+ uptake; outline: as §1
# [6] = molecular target: T2, Transient receptor potential cation channel subfamily V member 1; assay: Antagonist activity at rat TRPV1 expressed in CHO cells assessed as inhibition of capsaicin-stimulated Ca2+ uptake; outline: as §1
# [7] = molecular target: Transient receptor potential cation channel subfamily V member 1 (Rattus norvegicus) (UniProt O35433); assay: Agonist activity at rat TRPV1 expressed in CHO cells assessed as stimulation of Ca2+ uptake relative to capsaicin; outline: as §1
# Transient receptor potential cation channel subfamily V member 1 (Rattus norvegicus), sequence (O35433 whole entry): as above
# [8] = molecular target: Transient receptor potential cation channel subfamily V member 1 (Rattus norvegicus) (UniProt O35433); assay: Ratio of I-RTX Ki to compound Ki for rat TRPV1 expressed in CHO cells
# [9] = molecular target: Transient receptor potential cation channel subfamily V member 1 (Rattus norvegicus) (UniProt O35433); assay: Partial antagonist activity at rat TRPV1 expressed in CHO cells assessed as inhibition of capsaicin-stimulated Ca2+ uptake measured as residual agonism; conditions: concentration not given here; outline: as §1
# T1 sequence (Q8NER1 whole entry): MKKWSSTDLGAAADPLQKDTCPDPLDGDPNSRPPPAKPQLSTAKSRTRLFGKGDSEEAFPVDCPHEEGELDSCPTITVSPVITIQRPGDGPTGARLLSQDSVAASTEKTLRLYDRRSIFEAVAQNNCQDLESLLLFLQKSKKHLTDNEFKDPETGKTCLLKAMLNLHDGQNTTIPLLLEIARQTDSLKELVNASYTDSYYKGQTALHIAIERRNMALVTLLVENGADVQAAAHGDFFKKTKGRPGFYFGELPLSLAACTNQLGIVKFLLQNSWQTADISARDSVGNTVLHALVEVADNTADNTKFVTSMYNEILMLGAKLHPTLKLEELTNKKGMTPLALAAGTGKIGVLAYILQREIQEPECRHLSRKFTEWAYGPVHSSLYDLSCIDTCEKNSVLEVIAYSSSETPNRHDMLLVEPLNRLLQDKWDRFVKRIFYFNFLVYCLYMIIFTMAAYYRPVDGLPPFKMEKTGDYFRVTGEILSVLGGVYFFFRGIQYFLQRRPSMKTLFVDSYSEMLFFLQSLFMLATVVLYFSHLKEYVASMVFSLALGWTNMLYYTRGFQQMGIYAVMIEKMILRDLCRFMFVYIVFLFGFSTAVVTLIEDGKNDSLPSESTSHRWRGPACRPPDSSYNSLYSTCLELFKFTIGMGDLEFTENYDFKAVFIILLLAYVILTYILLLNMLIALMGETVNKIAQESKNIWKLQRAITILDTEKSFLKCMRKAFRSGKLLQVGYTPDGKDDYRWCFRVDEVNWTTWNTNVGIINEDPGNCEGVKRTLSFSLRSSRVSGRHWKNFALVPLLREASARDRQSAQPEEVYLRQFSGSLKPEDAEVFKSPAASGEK
structure (smiles),measurement,setting,value
C=C(C)[C@]12C[C@@H](C)[C@@]34O[C@](Cc5ccccc5)(O[C@@H]1[C@@H]3C=C(COC(=O)Oc1ccc(N)c(OC)c1)C[C@]1(O)C(=O)C(C)=C[C@@H]41)O2,EC50,[1],6.28 nM
same,Ki,[2],140 nM
same,Ki,[3],0.58 nM
same,EC50,[4],1.84 nM
C=C(C)[C@]12C[C@@H](C)[C@@]34O[C@](Cc5ccccc5)(O[C@@H]1[C@@H]3C=C(COC(=O)Cc1cc(I)c(O)c(OC)c1)C[C@]1(O)C(=O)C(C)=C[C@@H]41)O2 [IODORESINIFERATOXIN],Ki,[2],11.8 nM
same,Ki,[5],5.87 nM
C=C(C)[C@]12C[C@@H](C)[C@@]34O[C@](Cc5ccccc5)(O[C@@H]1[C@@H]3C=C(COC(=O)Oc1cc(Cl)c(O)c(OC)c1)C[C@]1(O)C(=O)C(C)=C[C@@H]41)O2,EC50,[1],183 nM
same,Ki,[2],50 nM
same,Ki,[3],1.64 nM
same,Ki,[6],21.3 nM
same,Ki,[5],451 nM
same,Activity,[7],13%
C=C(C)[C@]12C[C@@H](C)[C@@]34O[C@](Cc5ccccc5)(O[C@@H]1[C@@H]3C=C(COC(=O)Oc1cc(Br)c(N)c(OC)c1)C[C@]1(O)C(=O)C(C)=C[C@@H]41)O2,Ki,[2],212 nM
same,Ratio Ki,[8],5
same,Ki,[3],1.83 nM
same,Ki,[6],2.46 nM
same,Ki,[5],666 nM
C=C(C)[C@]12C[C@@H](C)[C@@]34O[C@](Cc5ccccc5)(O[C@@H]1[C@@H]3C=C(COC(=O)Oc1cc(Br)c(O)c(OC)c1)C[C@]1(O)C(=O)C(C)=C[C@@H]41)O2,Ki,[2],33.3 nM
same,Ratio Ki,[8],2
same,Ki,[3],1.64 nM
same,inhibition,[9],13%
same,Ki,[6],5.2 nM
same,Ki,[5],512 nM
C=C(C)[C@]12C[C@@H](C)[C@@]34O[C@](Cc5ccccc5)(O[C@@H]1[C@@H]3C=C(COC(=O)Oc1ccc(NS(C)(=O)=O)c(OC)c1)C[C@]1(O)C(=O)C(C)=C[C@@H]41)O2,EC50,[1],16.5 nM
same,Ki,[2],82 nM
same,Ki,[3],1.28 nM
same,Activity,[7],89%
same,EC50,[4],4.62 nM
C=C(C)[C@]12C[C@@H](C)[C@@]34O[C@](Cc5ccccc5)(O[C@@H]1[C@@H]3C=C(COC(=O)Oc1cc(I)c(O)c(OC)c1)C[C@]1(O)C(=O)C(C)=C[C@@H]41)O2,Ki,[2],49 nM
same,Ratio Ki,[8],5
same,Ki,[3],1.66 nM
same,Ki,[6],2.23 nM
same,Ki,[5],189 nM
C=C(C)[C@]12C[C@@H](C)[C@@]34O[C@](Cc5ccccc5)(O[C@@H]1[C@@H]3C=C(COC(=O)Oc1cc(I)c(N)c(OC)c1)C[C@]1(O)C(=O)C(C)=C[C@@H]41)O2,Ki,[2],990 nM
same,Ki,[3],3.01 nM
same,Ki,[6],2.68 nM
same,Ki,[5],1800 nM
C=C(C)[C@]12C[C@@H](C)[C@@]34O[C@](Cc5ccccc5)(O[C@@H]1[C@@H]3C=C(COC(=O)Oc1cc(F)c(N)c(OC)c1)C[C@]1(O)C(=O)C(C)=C[C@@H]41)O2,EC50,[1],17.9 nM
same,Ki,[2],830 nM
same,Ki,[3],2.21 nM
same,Activity,[7],83%
same,EC50,[4],3.17 nM
C=C(C)[C@]12C[C@@H](C)[C@@]34O[C@](Cc5ccccc5)(O[C@@H]1[C@@H]3C=C(COC(=O)Cc1ccc(O)c(OC)c1)C[C@]1(O)C(=O)C(C)=C[C@@H]41)O2 [RESINIFERATOXIN],EC50,[1],0.92 nM
same,Ki,[2],1.23 nM
C=C(C)[C@]12C[C@@H](C)[C@@]34O[C@](Cc5ccccc5)(O[C@@H]1[C@@H]3C=C(COC(=O)Oc1cc(F)c(O)c(OC)c1)C[C@]1(O)C(=O)C(C)=C[C@@H]41)O2,EC50,[1],16.3 nM
same,Ki,[2],138 nM
same,Ki,[3],1.17 nM
same,EC50,[4],4.97 nM
C=C(C)[C@]12C[C@@H](C)[C@@]34O[C@](Cc5ccccc5)(O[C@@H]1[C@@H]3C=C(COC(=O)Oc1cc(Cl)c(N)c(OC)c1)C[C@]1(O)C(=O)C(C)=C[C@@H]41)O2,Ki,[2],330 nM
same,Ratio Ki,[8],5
same,Ki,[3],2.5 nM
same,Ki,[6],4.06 nM
same,Ki,[5],1400 nM
